Test results published in ChEMBL document CHEMBL1137710, “Synthesis and in vitro antitumor activity of new quinoxaline derivatives” (2009).

Assays:
Format in all cases: functional
[1] = test system: A498; assay: Growth inhibition of human A498 cells after 48 hrs by sulforhodamine B assay; details: A498, 48 h
Outline: (§1)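 NCI 60-human-tumor-cell-line panel, with compounds tested over a 5-log dose range. Values are taken from dose-response curves as log10 molar concentrations: GI50 is 50% net growth inhibition, TGI is total growth inhibition, and LC50 is 50% net cell death.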

[2] = test system: HT-29; assay: Growth inhibition of human HT-29 cells after 48 hrs by sulforhodamine B assay; details: HT-29, 48 h; outline: as §1
[3] = test system: OVCAR-8; assay: Growth inhibition of human OVCAR8 cells after 48 hrs by sulforhodamine B assay; details: OVCAR-8, 48 h; outline: as §1
[4] = test system: SN12C; assay: Growth inhibition of human SN12C cells after 48 hrs by sulforhodamine B assay
Outline: (§2)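 Run in the NCI 60-human-tumour-cell-line panel, tested over a 5-log dose range. Dose–response curves gave three values per cell line, each as a log10 molar concentration: GI50 (50% inhibition of net cell growth), TGI (total inhibition of net growth) and LC50 (50% net cell death). The mean graph midpoint is the arithmetic mean over all lines, with insensitive lines entered at the highest concentration tested.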

[5] = test system: Malme-3M; assay: Growth inhibition of human MALME-3M cells after 48 hrs by sulforhodamine B assay; outline: as §1
[6] = test system: NCI-H226; assay: Growth inhibition of human NCI-H226 cells after 48 hrs by sulforhodamine B assay; details: NCI-H226, 48 h; outline: as §1
[7] = test system: EKVX; assay: Growth inhibition of human EKVX cells after 48 hrs by sulforhodamine B assay; outline: as §1
[8] = test system: SK-OV-3; assay: Growth inhibition of human SKOV3 cells after 48 hrs by sulforhodamine B assay; details: SK-OV-3, 48 h; outline: as §1
[9] = test system: UO-31; assay: Growth inhibition of human UO31 cells after 48 hrs by sulforhodamine B assay; details: UO-31, 48 h; outline: as §2
[10] = test system: CCRF-CEM; assay: Growth inhibition of human CCRF-CEM cells after 48 hrs by sulforhodamine B assay; outline: as §1
[11] = test system: BT-549; assay: Growth inhibition of human BT549 cells after 48 hrs by sulforhodamine B assay; details: BT-549, 48 h; outline: as §1
[12] = test system: HCT-15; assay: Growth inhibition of human HCT15 cells after 48 hrs by sulforhodamine B assay; details: HCT-15, 48 h; outline: as §1
[13] = test system: UACC-257; assay: Growth inhibition of human UACC257 cells after 48 hrs by sulforhodamine B assay; details: UACC-257, 48 h; outline: as §2
[14] = test system: A549; assay: Growth inhibition of human A549 cells after 48 hrs by sulforhodamine B assay; details: A549, 48 h; outline: as §1
[15] = test system: HL-60(TB); assay: Growth inhibition of human HL-60(TB) cells after 48 hrs by sulforhodamine B assay; details: HL-60, 48 h
Outline: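 Tested only on compounds active in a three-line prescreen, in the NCI 60-human-tumour-cell-line panel over a 5-log dose range. Values come from dose–response curves as log10 molar GI50, the concentration inhibiting 50% net cell growth. Log10 TGI (total growth inhibition) and log10 LC50 (50% net cell death) were derived too. Mean graph midpoints include insensitive lines at the highest concentration tested.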

[16] = test system: MCF7; assay: Growth inhibition of human MCF7 cells after 48 hrs by sulforhodamine B assay; details: MCF7, 48 h; outline: as §1
[17] = test system: PC-3; assay: Growth inhibition of human PC3 cells after 48 hrs by sulforhodamine B assay; details: PC-3, 48 h; outline: as §1
[18] = test system: SR; assay: Growth inhibition of human SR cells after 48 hrs by sulforhodamine B assay; outline: as §2
[19] = test system: SNB-75; assay: Growth inhibition of human SNB75 cells after 48 hrs by sulforhodamine B assay; details: SNB-75, 48 h; outline: as §2
[20] = test system: DU-145; assay: Growth inhibition of human DU145 cells after 48 hrs by sulforhodamine B assay; details: DU-145, 48 h; outline: as §1
[21] = test system: ACHN; assay: Growth inhibition of human ACHN cells after 48 hrs by sulforhodamine B assay
[22] = test system: NCI-H460; assay: Anticancer activity against human NCI-H460 cells assessed as cell growth at 100 uM after 48 hrs by sulforhodamine B assay; details: NCI-H460, 48 h, read-out: Activity
[23] = test system: KM12; assay: Growth inhibition of human KM12 cells after 48 hrs by sulforhodamine B assay; details: KM12, 48 h; outline: as §1
[24] = test system: HOP-62; assay: Growth inhibition of human HOP62 cells after 48 hrs by sulforhodamine B assay; details: HOP-62, 48 h; outline: as §1
[25] = test system: HOP-92; assay: Growth inhibition of human HOP92 cells after 48 hrs by sulforhodamine B assay; details: HOP-92, 48 h; outline: as §1
[26] = test system: IGROV-1; assay: Growth inhibition of human IGROV1 cells after 48 hrs by sulforhodamine B assay; details: IGROV-1, 48 h; outline: as §1
[27] = test system: T47D; assay: Growth inhibition of human T47D cells after 48 hrs by sulforhodamine B assay; outline: as §2
[28] = test system: TK-10; assay: Growth inhibition of human TK10 cells after 48 hrs by sulforhodamine B assay; details: TK-10, 48 h; outline: as §2
[29] = test system: NCI-H460; assay: Growth inhibition of human NCI-H460 cells after 48 hrs by sulforhodamine B assay; details: NCI-H460, 48 h; outline: as §1
[30] = read-out: pLC50 (the source's name) (converted)

COc1ccc(CNc2nc3cc(N)cc(N)c3nc2-c2ccccc2)cc1
GI50 [1]: > 100 µM | CC50 [1, 30]: > 100 µM | TGI ([1]; read-out: pTGI (converted)): > 100 µM | GI50 [2]: 24.5 µM | LC50 [2]: > 100 µM | TGI ([2]; read-out: pTGI (converted)): 60.3 µM | GI50 [3]: 14.8 µM | CC50 [3, 30]: > 100 µM | TGI ([3]; read-out: pTGI (converted)): 39.8 µM | GI50 [4]: 17 µM | CC50 [4, 30]: 69.2 µM | TGI ([4]; read-out: pTGI (converted)): 34.7 µM | GI50 [5]: 10.7 µM | CC50 [5, 30]: 47.9 µM | TGI ([5]; read-out: pTGI (converted)): 22.4 µM | GI50 [6]: 20.4 µM | LC50 [6]: > 100 µM | TGI ([6]; read-out: pTGI (converted)): 70.8 µM | GI50 [7]: 14.8 µM | LC50 (50% net cell kill) [7]: 53.7 µM | TGI ([7]; read-out: pTGI (converted)): 28.2 µM | CC50 [8, 30]: > 100 µM | TGI ([8]; read-out: pTGI (converted)): 57.5 µM | GI50 [9]: 11.5 µM | CC50 [9, 30]: 72.4 µM | TGI ([9]; read-out: pTGI (converted)): 28.8 µM | GI50 [10]: 3.39 µM | LC50 [10]: > 100 µM | TGI ([10]; read-out: pTGI (converted)): 64.6 µM | GI50 [11]: 6.46 µM | CC50 [11, 30]: > 100 µM | TGI ([11]; read-out: pTGI (converted)): 30.9 µM | GI50 [12]: 15.8 µM | LC50 [12]: 75.9 µM | TGI ([12]; read-out: pTGI (converted)): 34.7 µM | GI50 [13]: 16.2 µM | CC50 [13, 30]: 56.2 µM | TGI ([13]; read-out: pTGI (converted)): 30.2 µM | GI50 [14]: 21.4 µM | LC50 [14]: > 100 µM | TGI ([14]; read-out: pTGI (converted)): 60.3 µM | GI50 [15]: 13.5 µM | LC50 [15]: > 100 µM | TGI ([15]; read-out: pTGI (converted)): 51.3 µM | GI50 [16]: 13.2 µM | CC50 [16, 30]: 53.7 µM | TGI ([16]; read-out: pTGI (converted)): 26.3 µM | GI50 [17]: 10.2 µM | CC50 [17, 30]: 72.4 µM | TGI ([17]; read-out: pTGI (converted)): 27.5 µM | GI50 [18]: 4.07 µM | LC50 (concentration giving 50% net cell death) [18]: > 100 µM | TGI ([18]; read-out: pTGI (converted)): > 100 µM | LC50 [19]: 72.4 µM | TGI ([19]; read-out: pTGI (converted)): 30.2 µM | GI50 [20]: 21.9 µM | CC50 [20, 30]: > 100 µM | TGI ([20]; read-out: pTGI (converted)): 57.5 µM | GI50 [21]: 14.8 µM | CC50 [21, 30]: 75.9 µM | TGI ([21]; read-out: pTGI (converted)): 33.9 µM | growth at 100 µM [22]: 0% | GI50 [23]: 13.2 µM | LC50 (50% net cell kill) [23]: > 100 µM | TGI ([23]; read-out: pTGI (converted)): 26.3 µM | GI50 [24]: 17.4 µM | LC50 [24]: 69.2 µM | TGI ([24]; read-out: pTGI (converted)): 34.7 µM | GI50 [25]: 12.9 µM | LC50 (50% net cell death) [25]: > 100 µM | TGI ([25]; read-out: pTGI (converted)): 37.2 µM | GI50 [26]: 12.9 µM | CC50 [26, 30]: 56.2 µM | TGI ([26]; read-out: pTGI (converted)): 26.9 µM | GI50 [27]: 2820 nM | CC50 [27, 30]: 72.4 µM | TGI ([27]; read-out: pTGI (converted)): 11 µM | GI50 [28]: 28.2 µM | CC50 [28, 30]: > 100 µM | TGI ([28]; read-out: pTGI (converted)): 57.5 µM | GI50 [29]: 20.4 µM | LC50 (50% net cell kill) [29]: > 100 µM | TGI ([29]; read-out: pTGI (converted)): 47.9 µM
